# Compounds with a hit are over-represented: about 8.2% of the library has one in this group of screens.
# M1 agonist: M1 muscarinic receptor agonists, primary screen, CHO-M1 cells, Fluo-4 calcium, agonist mode. Fluo-4 calcium fluorescence; hits give high values. B-score at 10 µM. 3% of 64,000 active;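 active means fluorescence rise, raw or as B-score row- and column-corrected plate score, outside the 99.7% band of its plate's samples, either direction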
# RORa activator: activators of orphan receptor RORA, primary screen, cell-based, luminescence. Nuclear receptor ROR-alpha (Homo sapiens), P35398. CHO-K1 Gal4-RORA LBD luciferase reporter; percent increase over mock-subtracted basal signal. activation, % at 10 µM. 1.5% of 65,000 active. AID 560, 2006;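 active means activation above the mean of all tested compounds plus 3 SD, cut at about 49% in these data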
# M1 antagonist: antagonists of rat M1 muscarinic receptor. Muscarinic acetylcholine receptor M1 (Rattus norvegicus), P08482. B-score at 10 µM. AID 628, 2007. CHO-M1 cells, Fluo-4 calcium, ACh EC80 antagonist mode; hits give low values. 3.4% of 64,000 active;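 active means calcium fluorescence response, raw or row-and-column corrected B-score, differing from the plate sample mean either way at a set confidence level, mostly lower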
# SF1 activator: activators of human SF-1, primary screen, cell-based, CHO-K1, Gal4-SF-1 LBD, luciferase luminescence; Steroidogenic factor 1 (Homo sapiens), Q13285; CHO-K1 Gal4-SF-1 LBD luciferase reporter; % increase over DMSO SF-1-specific signal; activation, % at 10 µM; 1.9% of 65,000 active; AID 522, 2006;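 active means activation above the mean activation of all tested compounds plus 3 SD, cut at about 50% in these data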
# Target sequence (Q13285 whole entry, looked up, the tested form may be a part): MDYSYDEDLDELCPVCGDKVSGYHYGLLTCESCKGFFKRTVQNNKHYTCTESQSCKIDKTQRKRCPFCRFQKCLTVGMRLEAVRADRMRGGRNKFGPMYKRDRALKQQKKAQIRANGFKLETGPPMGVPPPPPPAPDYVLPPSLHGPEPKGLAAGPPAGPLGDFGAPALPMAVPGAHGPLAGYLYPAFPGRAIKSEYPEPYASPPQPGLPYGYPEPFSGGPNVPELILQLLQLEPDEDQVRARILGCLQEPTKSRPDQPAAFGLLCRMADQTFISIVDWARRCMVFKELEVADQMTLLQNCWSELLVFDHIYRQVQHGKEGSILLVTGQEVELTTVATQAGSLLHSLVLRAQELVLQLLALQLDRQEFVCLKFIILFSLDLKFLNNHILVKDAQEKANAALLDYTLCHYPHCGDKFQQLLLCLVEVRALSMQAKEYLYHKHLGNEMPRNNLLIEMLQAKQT
#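 Assay system: CHO-K1 cells co-transfected with Gal4 DBD–human SF-1 LBD, 5xGal4 luciferase reporter / Input: 4,000 cells per well / Incubation: 20 h compound exposure at 37 °C after 1 h cell settling / Detection: SteadyLite luciferase luminescence / Control set: DMSO negative control and −SF1 background wells / Replication: one test per compound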
# D1 allo mod: D1 CRE-luciferase signal change, two-sided – cell-based, HEK293 D1, dopamine EC30, D1 allosteric modulator project, primary screen; D(1A) dopamine receptor (Homo sapiens), P21728; dopamine EC30 potentiation; actives deviate in either direction; B-score at 10 µM; 5.9% of 58,000 active; AID 641, 2007;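 active means luminescence count or its row- and column-corrected plate score outside the 99.7% band of the plate's sample wells, on either side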
# HePTP inh: inhibitors of human HePTP phosphatase, primary screen, biochemical, absorbance, leukemia target; Tyrosine-protein phosphatase non-receptor type 7 (Homo sapiens), P35236; recombinant HePTP phosphatase activity, OD absorbance; inhibition, % at 20 µM; 0.64% of 110,000 active; AID 521, 2006; in the data active means inhibition above about 50%
# A number is an active result; i = inactive; nt = no result shown; ! = not confirmed by another sample.
SMILES,M1 agonist,RORa activator,M1 antagonist,SF1 activator,D1 allo mod,HePTP inh
Fc1ccccc1CSc1nnc(-c2cccs2)o1,i,50.3,i,92.0,i,i
CCn1c(NC2CCCCC2)nc2ccccc21,i,i,i,i,-3.4,i
Cc1cccc2nc(CSCc3ccco3)cn12,i,i,i,55,i,i
O=C(O)CN1C(=O)/C(=N/N2C(=O)CSC2=S)c2ccccc21,nt,nt,nt,nt,nt,62.9
O=C(COc1ccc2ccc(=O)oc2c1)c1ccc(-c2ccccc2)cc1,nt,nt,nt,nt,nt,i
CCOC(=O)N1CCC(NC(=O)c2cc(-c3ccc(F)cc3)[nH]c2C)CC1,i,i,i,i,i,i
COc1ccc(OC)c(NC(=O)COC(=O)c2ccc(-n3cnnn3)cc2)c1,i,i,i,i,i,i
C=CCc1c(C)c(C#N)c2nc3ccccc3n2c1N1CCN(C)CC1,i,i,i,i,16,i
Cc1ccc(C)n1Cc1ccc(C(=O)O)cc1,i,i,i,i,nt,104.0!
CCOC(=O)N1CCC(NC(=O)c2cc(C(=O)NCc3ccc(F)cc3)ccc2CO)CC1,i,i,i,i,i,i
N#Cc1c(SCC(N)=O)nsc1SCc1ccc(Cl)cc1,i,i,i,i,i,i
Nc1c(Br)cc2oc(-c3ccccc3)nc2c1Br,i,52.3,i,75.6,i,i
Cc1ccc(C)c(Cn2cnc3c(cnn3C(C)(C)C)c2=O)c1,nt,i,nt,i,-2.58,nt
Cc1cccc(/C=C2\C(=O)NC(=O)N(c3ccc(Br)c(C)c3)C2=O)c1,nt,nt,nt,nt,nt,i
CCOC(=O)C1CCCN(C(=O)C(C)Oc2ccc(Cl)cc2Cl)C1 (stereo not given),4.5,i,i,i,i,i
O=C(O)c1cc(S(=O)(=O)Nc2ccccc2C(=O)O)ccc1O,i,nt,i,nt,i,i
Cc1c(C(=O)NCC(C)C)sc2nc(-c3ccc(F)cc3)cn12,i,70.9,i,i,i,i
CC(=O)CC(=O)Nc1ccc(Cl)cn1,nt,nt,nt,nt,nt,i
O=C(NCc1ccco1)c1ccc2c(c1)C(=O)c1ccccc1-2,i,i,i,i,nt,i
Clc1ccc2oc(-c3ccccn3)nc2c1,i,i,i,59.1,i,i
CCN1CCN(c2nc3c(c(=O)[nH]c(=O)n3C)n2CCSc2nc3ccccc3s2)CC1,i,i,i,i,i,i
O=C(CSc1nnc(-c2ccc(Cl)s2)o1)N1CCCc2ccccc21,nt,i,nt,i,-2.65,i
CCCC(=O)Nc1ccc2oc(-c3ccc(OC)c(Br)c3)nc2c1,i,79.6,i,62.1,-2.59,i
CCCn1c(N2CCN(Cc3cccc(C)c3)CC2)nc2c1c(=O)[nH]c(=O)n2C,i,i,i,i,i,i
CCCCNC(=O)c1cc2c(=O)n3cccc(C)c3nc2n1C,i,i,i,i,i,i
SMILES,M1 agonist,RORa activator,M1 antagonist,SF1 activator,D1 allo mod,HePTP inh
c1ccc(CNn2c(N3CCOCC3)nc3ccccc32)cc1,i,i,i,i,-3.3,i
Cc1cc(-c2ccccc2)nc(N2CCC(C(=O)NC(C)C)CC2)n1,i,67,i,97,i,i
N#Cc1ccc(CSc2nnc(-c3cccc(S(=O)(=O)N4CCCCC4)c3)o2)cc1,i,i,i,i,nt,i
CN(C)c1oc(-c2ccc(OCc3ccccc3)cc2)nc1C#N,i,i,i,61,i,i
N#CC(c1nc2ccccc2nc1N1CCCCC1)S(=O)(=O)c1ccc(Cl)cc1 (stereo not given),i,i,i,i,-2.52,i
Cn1ccnc1SCC(=O)N(C1CCCCC1)C1CCCCC1,i,i,i,i,i,i
O=C(O)CCCC(=O)Nc1cccc(C(=O)O)c1,nt,nt,nt,nt,nt,i
CC1CCc2nc(NC(=O)Cc3cccs3)sc2C1 (stereo not given),i,i,i,63.1,i,i
CCOc1ccc(S(=O)(=O)Nc2ccc(Cl)cn2)c(C)c1C,i,i,i,i,-2.56,i
O=C(/C=C/c1ccco1)/C=C/c1ccc(-c2ccc(Cl)c(Cl)c2)o1,nt,nt,nt,nt,nt,102
c1ccc(-c2nc3ccccc3o2)nc1,i,i,i,i,i,i
CCN(CC)S(=O)(=O)c1ccc(C(=O)OCCN2C(=O)CCC2=O)cc1,i,i,i,i,-4.9,i
COc1ccccc1-n1cnc2cc(NC(C)=O)ccc21,i,i,i,i,i,i
O=[N+]([O-])c1ccc(N=Cc2cc(I)cc(I)c2O)c(O)c1,nt,nt,nt,nt,nt,76
Cn1c(SCC(=O)NCc2ccco2)nnc1-c1cccs1,i,i,2.25,i,i,i
Cn1c(=O)n(C)c2cc(S(=O)(=O)NCc3ccccc3)ccc21,i,i,i,i,i,i
CCn1c(SCC(=O)N2CCCC2)nc2c(c1=O)SC(C)C2 (stereo not given),i,i,i,i,i,i
Cc1cccc(-c2nc(C#N)c(NC3CCCCC3)o2)c1,i,i,i,50,nt,i
O=C(c1ccc(S(=O)(=O)N2CCOCC2)cc1)N(Cc1ccco1)Cc1cccs1,i,i,i,i,i,i
O=C1/C(=C\c2cccs2)CC2CC1C/C(=C/c1cccs1)C2=O,nt,nt,nt,nt,nt,i
CN(C1=NC(=O)C(CC(=O)Nc2ccc(Br)cc2)S1)c1ccc(O)cc1 (stereo not given),i,i,i,i,-3.78,i
C/C(Cl)=C/Cn1c(NCCN(C)C)nc2c1c(=O)n(C)c(=O)n2C,i,i,i,i,i,i
CCc1ccc(NC(=O)CSCC(=O)Nc2ccccc2)cc1,nt,nt,nt,nt,nt,i
O=C(c1noc2c1CCCCC2)N1CCN(C(c2ccccc2)c2ccccc2)CC1,i,i,i,i,i,i
COc1cc(NC(=O)CSc2nnc(C)s2)cc(OC)c1OC,i,i,i,i,i,i
SMILES,M1 agonist,RORa activator,M1 antagonist,SF1 activator,D1 allo mod,HePTP inh
O=C(O)CCCN1C(=O)/C(=C/c2cn(-c3ccccc3)nc2-c2cccc([N+](=O)[O-])c2)SC1=S,nt,nt,nt,nt,nt,104.1
Cc1nnc2n(Cc3ccccc3)c(=O)c3c4c(sc3n12)CCCC4,i,i,i,i,6.3,i
Cc1c(C(=O)Nc2ccncc2)sc2nc(-c3ccc(F)cc3)cn12,i,i,i,i,-5.21,i
O=C(CCN1C(=O)COc2ccccc21)NCCCN1CCN(c2ccccc2F)CC1,i,i,i,i,-3.09,i
CCOCCCN1C(=O)CN(C2CCCCC2)C(=O)C1c1ccc(OC)c(OC)c1 (stereo not given),i,i,i,i,i,i
N#CC(C(=O)NC1CCCCC1)c1nc2ccccc2nc1N1CCCCC1 (stereo not given),49.5,i,i,i,i,i
Cn1c(CNC2CCCCC2)nc2ccccc21,nt,nt,nt,nt,nt,i

# Compound activity as filed in PubChem BioAssay.
